Experimental data taken from ChEMBL document CHEMBL5532760, “Synergy between the clavanins as a weapon against multidrug-resistant Enterobacter cloacae” (2024).
Converted amounts (≈) assume the structure as drawn. “And” between values parts separate entries of the source, which are not always exact repeats. Identical values can stand only once. Where a SMILES comes first, the peptide text is derived from it. [ ]: non-standard residue; d: D form. Dopa = N[C@@H](Cc1ccc(O)c(O)c1)C(=O)O

Tests used:
Enterobacter cloacae [1] = assay: Antibacterial activity against Enterobacter cloacae 0136 at pH 7.4 incubated for 18 to 20 hrs by broth microdilution method; type: functional; settings: time 18-20 hrs
Method in brief: (§1)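 E. cloacae AR#0136 grown at 37 °C with shaking at 234 rpm to mid-log (OD600 0.4–0.6) in MHB. For pH 5.5 the medium was adjusted with 0.1 M HCl before autoclaving; the pH 7.4 medium was not adjusted. Peptides were twofold serially diluted; final inoculum 5×10^5 CFU/mL; 37 °C for 18–20 h. MIC taken as the lowest concentration with no visible growth.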

Enterobacter cloacae [2] = assay: Antibacterial activity against Enterobacter cloacae 0136 at pH 5.5 incubated for 18 to 20 hrs by broth microdilution method; type: functional; settings: time 18-20 hrs; method in brief: as §1

MIC (Enterobacter cloacae [1]) | MIC (Enterobacter cloacae [2]) | Compound
> 128 µM and 371 µg/mL | 8 µM and 23 µg/mL | CC[C@H](C)[C@H](NC(=O)[C@H](CCCNC(=N)N)NC(=O)CNC(=O)[C@H](CC(C)C)NC(=O)[C@H](CC(C)C)NC(=O)[C@H](CCCCN)NC(=O)[C@H](Cc1ccccc1)NC(=O)[C@H](C)N)C(=O)N[C@H](C(=O)N[C@@H](Cc1cnc[nH]1)C(=O)N[C@@H](Cc1cnc[nH]1)C(=O)N[C@H](C(=O)NCC(=O)N[C@@H](CC(N)=O)C(=O)N[C@@H](Cc1ccccc1)C(=O)N[C@H](C(=O)N[C@@H](Cc1ccc(O)c(O)c1)C(=O)NCC(=O)N[C@@H](Cc1ccccc1)C(=O)N[C@@H](CO)C(=O)N[C@@H](Cc1cnc[nH]1)C(=O)N[C@H](C(=O)N[C@@H](Cc1ccccc1)C(=O)O)C(C)C)C(C)C)C(C)C)[C@@H](C)CC (H-AFKLLGRIIHHVGNFV[Dopa]GFSHVF-OH)
348 mg/L | 11 mg/L | H-FLRFIGSVIHGIGHLVHHIGVAL-NH2
4 µM and 4.9 µg/mL | 4 µM and 4.9 µg/mL | H-GIGKFLHSAKKFGKAFVGEIMNS-NH2
> 128 µM and 341 µg/mL | > 128 µM and 341 µg/mL | H-VFQFLGKIIHHVGNFVHGFSHVF-NH2

Second part, the compound before the results:

Compound | MIC (Enterobacter cloacae [1]) | MIC (Enterobacter cloacae [2])
CC[C@H](C)[C@H](NC(=O)[C@H](CCCCN)NC(=O)CNC(=O)[C@H](CC(C)C)NC(=O)[C@H](CC(C)C)NC(=O)[C@H](Cc1cnc[nH]1)NC(=O)[C@H](Cc1ccccc1)NC(=O)[C@@H](N)C(C)C)C(=O)N[C@H](C(=O)N[C@@H](Cc1cnc[nH]1)C(=O)N[C@@H](Cc1cnc[nH]1)C(=O)N[C@H](C(=O)NCC(=O)N[C@@H](CC(N)=O)C(=O)N[C@@H](Cc1ccccc1)C(=O)N[C@H](C(=O)N[C@@H](Cc1ccc(O)c(O)c1)C(=O)NCC(=O)N[C@@H](Cc1ccccc1)C(=O)N[C@@H](CO)C(=O)N[C@@H](Cc1cnc[nH]1)C(=O)N[C@H](C(=O)N[C@@H](Cc1ccccc1)C(=O)O)C(C)C)C(C)C)C(C)C)[C@@H](C)CC | > 128 µM and 372 µg/mL | 46 mg/L (≈ 17.1 µM)
H-LFKLLGKIIHHVGNFVHGFSHVF-NH2 | > 128 µM and 368 µg/mL | 8 µM and 23 µg/mL
H-VFQFLGRIIHHVGNFVHGFSHVF-NH2 | > 128 µM and 344 µg/mL | 128 µM and 344 µg/mL
